Bioassay records: PubChem, several laboratories
CCR6 antag = CCR6 (human) receptor antagonism; P51684; CHO-K1 CCR6 PathHunter beta-arrestin, luminescence, CCL20-stimulated; inhibition, % at 20 µM; actives 0.49% (n = 340,000); AID 493098;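 active = compounds whose inhibition of the agonist-driven luminescence signal at 20 µM reaches about 50%, limit read from the data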;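 note: cells stimulated with CCL20 at 14 nM final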
APJ ag = APJ receptor agonism | CHO-K1 APJ PathHunter beta-arrestin, luminescence; 0% DMSO wells, 100% apelin | activation, % at 20 µM | actives 0.11% (n = 330,000) | AID 2520;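 active = activation more than six SD over the plate average, tested at 20 µM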
Target sequence (P35414 whole entry, looked up): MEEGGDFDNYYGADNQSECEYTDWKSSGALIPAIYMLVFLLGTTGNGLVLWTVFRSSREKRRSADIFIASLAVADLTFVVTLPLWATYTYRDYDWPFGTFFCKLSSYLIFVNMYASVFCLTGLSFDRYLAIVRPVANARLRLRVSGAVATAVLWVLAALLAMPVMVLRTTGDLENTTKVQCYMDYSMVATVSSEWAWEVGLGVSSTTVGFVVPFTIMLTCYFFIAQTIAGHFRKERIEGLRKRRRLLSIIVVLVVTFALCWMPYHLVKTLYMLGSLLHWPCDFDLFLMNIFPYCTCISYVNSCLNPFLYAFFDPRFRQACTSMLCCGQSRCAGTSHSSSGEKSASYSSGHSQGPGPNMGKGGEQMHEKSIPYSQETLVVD
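Assay system – PathHunter CHO-K1 APJ (AGTRL-1) beta-arrestin reporter cells · Compound – one dose, 20 µM compound, 1% DMSO · Timing – compound 90 min 25 °C, reagent 1 h · Measured by – luminescence from split beta-galactosidase complementation, Galacton Star/Emerald II substrate · Measure – beta-arrestin recruitment to APJ as agonist activity, luminescent signal · Benchmarks – DMSO vs Apelin-13 10 nM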
CXCR6 inh = blocks human CXCR6 beta-arrestin recruitment | O00574 | CHO-K1 PathHunter CXCR6 beta-arrestin, luminescence | inhibition, % at 20 µM | actives 0.36% (n = 360,000) | AID 602244; in the data active = inhibition above about 34%, passing the limit was not always enough;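 note: antagonist mode with CXCL16 agonist at 10 nM final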
m5-HT2A agonist = activates the mouse 5-HT2A serotonin receptor; P35363; CHO-K1 mHTR2A beta-arrestin complementation, luminescence; percent of 30 µM serotonin response; activation, % at 7.6 µM; actives 0.66% (n = 360,000);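 active = activation above a run cutoff, the mean activation of all tested compounds plus 3 SD, cut at about 14% in these data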
EBI2 antag = antagonists of human EBI2 receptor; EBI2 beta-arrestin recruitment, luminescence, 7a,25-OHC stimulated; inhibition, % at 5 µM; actives 0.81% (n = 360,000); AID 651636; in the data active = inhibition above about 38%;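 note: enzyme fragment complementation signal reports receptor beta-arrestin coupling in cells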
APJ antag = antagonists of human APJ apelin receptor; P35414; CHO-K1 APJ beta-arrestin complementation, luminescence; inhibition, % at 20 µM; actives 0.32% (n = 330,000); AID 2521;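 active = inhibition above about 40% at 20 µM, limit read from the data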;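 note: cells challenged with 10 nM apelin-13 agonist together with compound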
A number is an active result; - = inactive; . = no result given. A selection: hits, their analogues and other compounds. The true share with any hit is near 2.1%.

SMILES | CCR6 antag | APJ ag | CXCR6 inh | m5-HT2A agonist | EBI2 antag | APJ antag
O=C(N/N=C/c1cc([N+](=O)[O-])ccc1O)C1CCCCC1 | - | - | - | - | 76 | -
COc1ccc(NC(=O)c2cc(=O)c3ccccc3o2)cn1 | - | - | - | - | - | -
CCCn1c(O)c2ccc(C(=O)N=NC(=O)c3cccnc3)cc2c1O | - | - | - | 20.8 | - | -
COc1ccc(CC(=O)N2CCN(S(=O)(=O)c3ccc(Cl)s3)CC2)cc1 | - | - | - | - | - | -
C=C1CC(Cn2cc(Br)c(=O)[nH]c2=O)(c2ccc(-c3ccccc3)cc2)OC1=O (stereo unspecified) | . | . | 42.8 | - | 84.1 | .
CCCc1nnc(SCC(=O)N2C(C)CCCC2C)n1CC1CCCO1 (stereo unspecified) | - | - | - | - | - | -
CC(C)[C@H](NC(=O)N1CCn2c1nc1ccccc12)C(=O)NCC1CCCO1 (stereo partly specified) | - | - | - | 15 | - | -
Cc1ccc(CNC(=O)C2CCC(=O)N(CCc3ccc(Cl)cc3)C2)cc1 (stereo unspecified) | - | - | - | - | 49.0 | -
CCCCOc1cccc(C(=O)NC(=S)Nc2cccc(C(F)(F)F)c2)c1 | 51.5 | - | - | - | - | -
CNC(=S)N1N=C(c2ccc(Br)cc2)CC1c1ccc(N(C)C)cc1 (stereo unspecified) | - | - | - | - | 93.5 | -
COc1cc(C(=O)N2CCN(C(=O)c3ccccc3)CC2)cc(OC)c1OC | - | - | - | - | - | -
COc1ccc(-n2nc(C(N)=O)nc2-c2ccccc2)cc1 | - | - | - | - | - | -
COc1ccc(/C=C2\SC(N3CCCCC3)=NC2=O)cc1OC | - | - | - | - | - | -
O=C(O)c1ccc(NC2=C/C(=N/S(=O)(=O)c3cccs3)c3ccccc3C2=O)cc1 | . | . | - | - | - | .
Cc1ccccc1OCC(=O)N1CCC2(CC1)CC(=O)c1ccccc1O2 | - | - | - | - | - | -
CCOc1ccccc1N1CCN(Cc2ccco2)CC1 | - | - | - | - | - | -
O=C(NN=C1c2ccccc2-c2ccccc21)c1cccc(Br)c1 | - | - | 46.5 | - | - | -
COc1cc(/C=C2\SC(N3CCC(C)CC3)=NC2=O)ccc1O | - | - | - | - | 40 | -
COC(=O)C1=C(N)Oc2cc(C)n(Cc3cccnc3)c(=O)c2C1c1ccccc1OC (stereo unspecified) | - | - | - | - | - | -
CNC(=O)C(=O)Nc1nc(C23CC4CC(CC(C4)C2)C3)cs1 | - | - | - | - | - | -
Clc1ccc(N=c2ssnc2Cl)nc1 | - | - | - | - | 85.0 | -
CCN(c1cccc(C)c1)S(=O)(=O)c1ccc(-c2cc(C)no2)s1 | - | - | - | - | - | -
Cc1ccc(-n2c(Cc3cccn3C)nnc2SCC(=O)Nc2ccc3c(c2)OCO3)cc1 | - | - | - | - | - | -
Cc1ccc(N/C=C(/C#N)c2ccsc2)cc1 | - | - | - | - | - | -
COc1ccc([N+](=O)[O-])c(S(=O)(=O)c2ccc(Cl)cc2)n1 | 75 | - | 68 | - | - | -
SMILES | CCR6 antag | APJ ag | CXCR6 inh | m5-HT2A agonist | EBI2 antag | APJ antag
C[C@@H]1CN([C@@H](C)CO)S(=O)(=O)c2ccc(Br)cc2O[C@H]1CN(C)Cc1ccncc1 | . | . | - | - | - | .
O=C(NCc1ccc2c(c1)OCO2)c1nc(S(=O)(=O)Cc2ccccc2)ncc1Cl | 63 | - | - | - | - | -
COc1ccc(Cn2c(C3CC3)nc3ccc(NC(C)=O)cc3c2=O)cc1 | - | - | - | - | - | -
Cc1ccc2cc3cc(C(=O)NCCCN4CCCC4)oc3nc2c1 | - | - | - | - | - | -
CCOc1ccc(N=C2C(=O)N(CN3CCOCC3)c3ccccc32)cc1 | 59.1 | - | - | - | - | -
C/C(=N\Nc1ncc(Cl)cc1Cl)c1ccccn1 | - | . | 49.6 | - | 55.9 | .
CSc1nc(/C=C2\C=Nc3ccccc32)c(O)n1C | - | - | - | - | - | -
